The structures appear in SMILES notation. Calls of active or inactive are those of the source. No cut-off for these calls is given here.

Experiment [1] concerns the target Dual specificity mitogen-activated protein kinase kinase 1 (Mus musculus, UniProt P31938). The experiment in a line: Inhibition of MEK1 in mouse C26 cells assessed as inhibition of ERK1/2 phosphorylation incubated for 1 hr by Western blotting. It counts as cell-based.
Experiment [2] has as its target T1, Dual specificity mitogen-activated protein kinase kinase 1 (Homo sapiens, UniProt Q02750). The experiment in a line: Inhibition of MEK1 in human D54 cells assessed as inhibition of ERK1/2 phosphorylation at 1 to 25 uM incubated for 1 hr by Western blotting. Format: cell-based. In outline: (§1)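 Cells seeded 24 h before treatment, then exposed to compounds for 1 h; DMSO vehicle control. Lysis in NP-40 buffer (1% NP40, 150 mM NaCl, 25 mM Tris pH 8.0) with protease and phosphatase inhibitors. Protein measured by Lowry. Equal protein run on 4-12% Bis-Tris gels and blotted. Probes: pERK1/2 (Thr202/Tyr204), pAKT (S473), total ERK/AKT, β-actin; ECL detection.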

The subject of experiment [3] is D54. The experiment in a line: Cytotoxic activity against human D54 cells assessed as reduction in cell viability incubated for 48 hrs by alamar blue assay. It counts as functional, cell-based. In outline: (§2)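 Cells grown in RPMI with 10% heat-inactivated FBS and 1% penicillin/streptomycin/glutamine at 37 °C, 5% CO2. Compounds made as 10 mM DMSO stocks, serially diluted in RPMI. Controls received media with 1% DMSO. Viability read by AlamarBlue fluorescence 48 h after dosing. Combination treatments used co-administered single agents.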

Experiment [4] deals with A549. In words: Inhibition of PI3K in human A549 cells assessed as inhibition of AKT phosphorylation at 1 to 25 uM incubated for 1 hr by Western blotting. It counts as cell-based. In outline: as §1
Experiment [5] relates to Mus musculus. In words: In-vivo inhibition of MEK1 in human A549 cells xenografted nude Foxn1nu mouse assessed as reduction in tumor ERK1/2 phosphorylation dosed through oral gavage 2 hrs before mouse sacrifice by Western blot method. It counts as functional, organism-based. In outline:
(§3)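 Five-week-old athymic nude Foxn1nu mice given s.c. flank injections of 1×10^6 cells in 50% RPMI/50% Matrigel (n=2 per tumor type). At about 150 mm³ tumor volume, mice were fasted 4 h, then dosed by oral gavage with 375 mg/kg in DMSO:HPBCD (3:2) or vehicle. Sacrifice at 2 h. Excised tumors analysed by western blot for pERK1/2 and pAKT.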

In experiment [6] the test system is Mus musculus. In words: In-vivo inhibition of MEK1 in human D54 cells xenografted nude Foxn1nu mouse assessed as reduction in tumor ERK1/2 phosphorylation dosed through oral gavage 2 hrs before mouse sacrifice by Western blot method. Format: functional, organism-based. The procedure, abridged: as §3
For experiment [7], the system named is Mus musculus. In words: In-vivo inhibition of PI3K in human D54 cells xenografted nude Foxn1nu mouse assessed as reduction in tumor AKT phosphorylation dosed through oral gavage 2 hrs before mouse sacrifice by Western blot method. It counts as functional, organism-based. In outline: as §3
In experiment [8] the test system is A549. In words: Cytotoxic activity against human A549 cells assessed as reduction in cell viability incubated for 48 hrs by alamar blue assay. Format: functional, cell-based. In outline:
as §2

Experiment [9] deals with Mus musculus. The experiment in a line: In-vivo inhibition of PI3K in human A549 cells xenografted nude Foxn1nu mouse assessed as reduction in tumor AKT phosphorylation dosed through oral gavage 2 hrs before mouse sacrifice by Western blot method. It counts as functional, organism-based. The procedure, abridged: as §3
The subject of experiment [10] is D54. The experiment in a line: Inhibition of PI3K in human D54 cells assessed as inhibition of AKT phosphorylation at 1 to 25 uM incubated for 1 hr by Western blotting. It counts as cell-based. In outline: as §1
In experiment [11] the target is T1, Dual specificity mitogen-activated protein kinase kinase 1. The experiment in a line: Inhibition of MEK1 in human A549 cells assessed as inhibition of ERK1/2 phosphorylation at 1 to 25 uM incubated for 1 hr by Western blotting. It counts as cell-based. In outline:
as §1

In experiment [12] the test system is D54. The experiment in a line: Cytotoxic activity against human D54 cells assessed as reduction in cell viability incubated for 48 hrs in presence of PD0325901 by alamar blue assay. Format: functional, cell-based. In outline:
as §2

Experiment [13] is described as follows: Inhibition of PI3K (unknown origin) assessed as reduction in lipid kinase activity by fluorescence-based Adapta TR-FRET assay. Also on record: species or system Homo sapiens.
Experiment [14] relates to Mus musculus. In words: In-vivo inhibition of PI3K in human D54 cells xenografted nude Foxn1nu mouse assessed as reduction in tumor AKT phosphorylation at 375 mg/kg, po dosed 2 hrs before mouse sacrifice by Western blot method. Format: functional. In outline:
as §3

The target in experiment [15] is T1, Dual specificity mitogen-activated protein kinase kinase 1. The experiment in a line: Inhibition of purified MEK1 (unknown origin) assessed as reduction in phosphorylation of inactive Erk2 incubated for 30 mins by Kinase-Glo luminescent kinase assay.
The subject of experiment [16] is Mus musculus. In words: In-vivo inhibition of MEK1 in human D54 cells xenografted nude Foxn1nu mouse assessed as reduction in tumor ERK1/2 phosphorylation at 375 mg/kg, po dosed 2 hrs before mouse sacrifice by Western blot method. It counts as functional. The procedure, abridged: as §3
Experiment [17] has as its system D54. The experiment in a line: Cytotoxic activity against human D54 cells assessed as reduction in cell viability incubated for 48 hrs in presence of ZSTK474 by alamar blue assay. It counts as functional, cell-based. In outline:
as §2

T1 sequence (Q02750 whole entry): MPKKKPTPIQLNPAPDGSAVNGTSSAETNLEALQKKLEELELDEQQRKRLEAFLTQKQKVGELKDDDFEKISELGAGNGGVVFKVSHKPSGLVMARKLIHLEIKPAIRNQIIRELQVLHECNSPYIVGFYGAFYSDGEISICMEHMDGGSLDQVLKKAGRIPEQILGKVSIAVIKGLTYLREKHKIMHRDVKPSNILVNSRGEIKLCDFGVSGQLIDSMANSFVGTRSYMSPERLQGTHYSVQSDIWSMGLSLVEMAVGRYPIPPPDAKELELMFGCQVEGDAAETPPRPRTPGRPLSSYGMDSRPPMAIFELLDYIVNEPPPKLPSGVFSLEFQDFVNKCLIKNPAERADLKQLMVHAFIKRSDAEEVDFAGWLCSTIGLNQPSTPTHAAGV
Dual specificity mitogen-activated protein kinase kinase 1 (Mus musculus, UniProt P31938), sequence (P31938 whole entry): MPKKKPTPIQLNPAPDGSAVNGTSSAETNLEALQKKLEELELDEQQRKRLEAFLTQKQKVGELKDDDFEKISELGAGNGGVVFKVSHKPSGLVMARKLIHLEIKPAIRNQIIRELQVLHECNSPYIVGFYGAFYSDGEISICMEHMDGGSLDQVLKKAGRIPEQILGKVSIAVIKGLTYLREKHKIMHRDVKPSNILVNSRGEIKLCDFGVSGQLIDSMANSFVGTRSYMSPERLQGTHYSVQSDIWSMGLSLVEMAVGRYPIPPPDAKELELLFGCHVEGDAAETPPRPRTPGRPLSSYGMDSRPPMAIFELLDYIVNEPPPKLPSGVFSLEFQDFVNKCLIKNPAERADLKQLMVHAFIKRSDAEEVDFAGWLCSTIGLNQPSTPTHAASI

`CNCCONC(=O)c1ccc(F)c(F)c1Nc1ccc(I)cc1F`: the concentration for half-maximal inhibition (IC50) in [1] came out at 20 nM.
As to `O=C(NOCCNCCCCCC(=O)N1CCN(c2nc(N3CCOCC3)nc(-n3c(C(F)F)nc4ccccc43)n2)CC1)c1ccc(F)c(F)c1Nc1ccc(I)cc1F`, the inhibition entry in experiment [2], in experiment [4], in experiment [5], in experiment [6], in [7] and in experiment [9] was “Active” throughout. The inhibition result in experiment [10] and in experiment [11] was “Active” throughout. Moreover, the inhibition result in experiment [3] and in experiment [8] was “Dose-dependent effect” each time.
For `FC(F)c1nc2ccccc2n1-c1nc(N2CCOCC2)nc(N2CCOCC2)n1`, the inhibition result in [3] and in [8] was “Dose-dependent effect” each time. Also, the outcome in experiment [12] was Active.
`O=C(NOCCNCCCCS(=O)(=O)N1CCN(c2nc(N3CCOCC3)nc(-n3c(C(F)F)nc4ccccc43)n2)CC1)c1ccc(F)c(F)c1Nc1ccc(I)cc1F`: the inhibition result in experiment [2] and in experiment [11] was “Active” throughout. Besides, the inhibition result in experiment [3] and in experiment [8] was “Dose-dependent effect” in each case. Moreover, the IC50 in experiment [13] was found to be 285 nM.
As for `O=C(NOCCOCCOCCOCCN1CCN(c2nc(N3CCOCC3)nc(-n3c(C(F)F)nc4ccccc43)n2)CC1)c1ccc(F)c(F)c1Nc1ccc(I)cc1F`, the inhibition entry in experiment [2], in experiment [4], in [10] and in [11] was “Active” in each case. Further, the inhibition in vivo at 375 mg/kg amounted to 67% in experiment [14] and 95% in [16]. In addition, the IC50 in experiment [15] amounted to 0.015 nM; in experiment [13], 191 nM. The inhibition result in experiment [3] and in experiment [8] was “Dose-dependent effect” each time.
As for `O=C(NOC[C@H](O)CO)c1ccc(F)c(F)c1Nc1ccc(I)cc1F`, the inhibition entry in experiment [3] and in [8] was “Dose-dependent effect” in each case. For the same molecule, the result in experiment [17] was Active.
Take `O=C(CNCCONC(=O)c1ccc(F)c(F)c1Nc1ccc(I)cc1F)NCCCCCC(=O)N1CCN(c2nc(N3CCOCC3)nc(-n3c(C(F)F)nc4ccccc43)n2)CC1`: the inhibition entry in [2], in experiment [4], in [10] and in [11] was “Active” each time. Further, the inhibition result in experiment [3] and in experiment [8] was “Dose-dependent effect” throughout.

The values are drawn from ChEMBL document CHEMBL3817736, “Discovery of Bifunctional Oncogenic Target Inhibitors against Allosteric Mitogen-Activated Protein Kinase (MEK1) and Phosphatidylinositol 3-Kinase (PI3K)” (J Med Chem, 2016).
